Experimental data published in ChEMBL document CHEMBL2412988, “Synthesis, pH-dependent, and plasma stability of meropenem prodrugs for potential use against drug-resistant tuberculosis” (Bioorg Med Chem, 2013).

System: not listed separately
Assay: Prodrug stability in MES buffer assessed as prodrug remaining at 100 uM after 120 mins at pH 6 by HPLC analysis
Format: physicochemical
Conditions: pH 6, 2 h; call rule not given here
How it was run: (§1)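 Meropenem or prodrug at 100 µM final (from a 5.0 mM DMSO stock) incubated at 37 °C in triplicate in simulated gastric fluid pH 1.2, 100 mM MES pH 6.0, or pH 7.4 buffer, after 2 min buffer pre-warming. Aliquots taken at 0–120 min and injected directly onto reversed-phase HPLC with UV at 300 nm. Half-life, % prodrug remaining at 120 min, or species concentration over time was reported.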

Compared with `C[C@@H](O)[C@H]1C(=O)N2C(C(=O)OCOC(=O)OC3CCCc4ccccc4C3)=C(S[C@@H]3CN[C@H](C(=O)N(C)C)C3)[C@H](C)[C@H]12` (mixture of isomers), `C[C@@H](O)[C@H]1C(=O)N2C(C(=O)OCOC(=O)OC3CCc4ccccc4C3)=C(S[C@@H]3CN[C@H](C(=O)N(C)C)C3)[C@H](C)[C@H]12` (mixture of isomers) is lower in Stability: 96% for the first, 93% for the second.

`C[C@@H](O)[C@H]1C(=O)N2C(C(=O)OCOC(=O)OC3Cc4ccccc4C3)=C(S[C@@H]3CN[C@H](C(=O)N(C)C)C3)[C@H](C)[C@H]12` gave a Stability of 96%.

Same assay, conditions: pH 6, 2 h, 2 h

With `CC(C)OC(=O)OC(C)OC(=O)C1=C(S[C@@H]2CN[C@H](C(=O)N(C)C)C2)[C@H](C)[C@@H]2[C@@H]([C@@H](C)O)C(=O)N12` (stereo not given in full) the Stability was 92%.
Compound `CC(C)OC(=O)OC(C)OC(=O)C1=C(S[C@@H]2CN[C@H](C(=O)N(C)C)C2)[C@H](C)[C@@H]2[C@@H]([C@@H](C)O)C(=O)N12` (single isomer, unassigned; diastereomer 1) has a Stability of 94%.

System: not listed separately
Assay: Chemical stability of the compound in simulated gastric fluid assessed as drug degradation at 10 uM after 30 mins at pH 1.2
Format: physicochemical
Conditions: read-out: Drug degradation

`C[C@@H](O)[C@H]1C(=O)N2C(C(=O)O)=C(S[C@@H]3CN[C@H](C(=O)N(C)C)C3)[C@H](C)[C@H]12` [MEROPENEM] showed a degraded at 0.5 h, 10 µM of 80%.

System: not listed separately
Assay: Half life in Dunkin-Hartley guinea pig plasma at 5 mM by HPLC analysis
Format: ADME, cell-free, Cavia porcellus
Conditions: 5000 µM
How it was run: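 Pooled plasma from female Dunkin Hartley guinea pigs was pre-warmed 2 min at 37 °C, then prodrug was added from a 5.0 mM stock. Runs were in triplicate. Aliquots were taken at 0, 2.5, 5, 10, 15 and 30 min, quenched with an equal volume of acetonitrile, filtered and analysed by reversed-phase HPLC at 300 nm for half-life.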

`C[C@@H](O)[C@H]1C(=O)N2C(C(=O)OCOC(=O)O[C@H]3CCCCc4ccccc43)=C(S[C@@H]3CN[C@H](C(=O)N(C)C)C3)[C@H](C)[C@H]12` and `C[C@@H](O)[C@H]1C(=O)N2C(C(=O)OCOC(=O)OC3CCCc4ccccc4C3)=C(S[C@@H]3CN[C@H](C(=O)N(C)C)C3)[C@H](C)[C@H]12` (mixture of isomers) are within 1.5-fold of each other in t1/2: 1.3 min for the first, 1.9 min for the second.

First: CC(C)OC(=O)OC(C)OC(=O)C1=C(S[C@@H]2CN[C@H](C(=O)N(C)C)C2)[C@H](C)[C@@H]2[C@@H]([C@@H](C)O)C(=O)N12 (single isomer, unassigned; diastereomer 1)
Second: C[C@@H](O)[C@H]1C(=O)N2C(C(=O)OCOC(=O)OC3Cc4ccccc4C3)=C(S[C@@H]3CN[C@H](C(=O)N(C)C)C3)[C@H](C)[C@H]12
The t1/2 of the first is 7.2-fold higher: 6.5 min for the first, 0.9 min for the second.

With `C[C@@H](O)[C@H]1C(=O)N2C(C(=O)OCOC(=O)OC3CCc4ccccc4C3)=C(S[C@@H]3CN[C@H](C(=O)N(C)C)C3)[C@H](C)[C@H]12` (mixture of isomers) the t1/2 was 1.7 min.

Same assay, conditions: Dunkin-Hartley

`CC(C)OC(=O)OC(C)OC(=O)C1=C(S[C@@H]2CN[C@H](C(=O)N(C)C)C2)[C@H](C)[C@@H]2[C@@H]([C@@H](C)O)C(=O)N12` (stereo not given in full) gave a half-life at 5000 µM of 1.4 min.

System: not listed separately
Assay: Prodrug stability in HEPES buffer assessed as prodrug remaining at 100 uM after 120 mins at pH 7.4 by HPLC analysis
Format: physicochemical
Conditions: pH 7.4, 2 h
How it was run: as §1

Compared with `C[C@@H](O)[C@H]1C(=O)N2C(C(=O)OCOC(=O)OC3CCCc4ccccc4C3)=C(S[C@@H]3CN[C@H](C(=O)N(C)C)C3)[C@H](C)[C@H]12` (mixture of isomers), `C[C@@H](O)[C@H]1C(=O)N2C(C(=O)OCOC(=O)OC3CCc4ccccc4C3)=C(S[C@@H]3CN[C@H](C(=O)N(C)C)C3)[C@H](C)[C@H]12` (mixture of isomers) is lower in Stability: 79% for the first, 78% for the second.

Work on `C[C@@H](O)[C@H]1C(=O)N2C(C(=O)OCOC(=O)OC3Cc4ccccc4C3)=C(S[C@@H]3CN[C@H](C(=O)N(C)C)C3)[C@H](C)[C@H]12` yielded a Stability of 70%.

Same assay, conditions: pH 7.4, 2 h, 2 h

Work on `CC(C)OC(=O)OC(C)OC(=O)C1=C(S[C@@H]2CN[C@H](C(=O)N(C)C)C2)[C@H](C)[C@@H]2[C@@H]([C@@H](C)O)C(=O)N12` (stereo not given in full) yielded a Stability of 87%.
Compound `CC(C)OC(=O)OC(C)OC(=O)C1=C(S[C@@H]2CN[C@H](C(=O)N(C)C)C2)[C@H](C)[C@@H]2[C@@H]([C@@H](C)O)C(=O)N12` (single isomer, unassigned; diastereomer 1) has a Stability of 90%.

System: not listed separately
Assay: Stability in HEPES buffer assessed as prodrug conversion to 1-Benzosuberol at pH 7.4 by HPLC analysis
Format: physicochemical
Conditions: not given

For `C[C@@H](O)[C@H]1C(=O)N2C(C(=O)OCOC(=O)O[C@H]3CCCCc4ccccc43)=C(S[C@@H]3CN[C@H](C(=O)N(C)C)C3)[C@H](C)[C@H]12`, the Drug metabolism was “Active”.

System: not listed separately
Assay: Lipophilicity, log D of the compound
Format: physicochemical
Conditions: octanol/water

`C[C@@H](O)[C@H]1C(=O)N2C(C(=O)O)=C(S[C@@H]3CN[C@H](C(=O)N(C)C)C3)[C@H](C)[C@H]12` [MEROPENEM] showed a logD of less than 2.5.

System: not listed separately
Assay: Chemical stability of the compound in simulated gastric fluid assessed as compound remaining at 10 uM after 60 mins at pH 1.2
Format: physicochemical
Conditions: read-out: Stability

In the case of `C[C@@H](O)[C@H]1C(=O)N2C(C(=O)O)=C(S[C@@H]3CN[C@H](C(=O)N(C)C)C3)[C@H](C)[C@H]12` [MEROPENEM], the remaining at 1 h, 10 µM is reported as 5%.

System: not listed separately
Assay: Half life in HEPES buffer at 100 uM at pH 7.4 by HPLC analysis
Format: physicochemical
Conditions: pH 7.4, 100 µM
How it was run: as §1

Compound `C[C@@H](O)[C@H]1C(=O)N2C(C(=O)OCOC(=O)O[C@H]3CCCCc4ccccc43)=C(S[C@@H]3CN[C@H](C(=O)N(C)C)C3)[C@H](C)[C@H]12` has a t1/2 of 28 min.

System: not listed separately
Assay: (§2) Half life in human plasma at 5 mM by HPLC analysis
Format: ADME, cell-free
Conditions: not given

With `CC(C)OC(=O)OC(C)OC(=O)C1=C(S[C@@H]2CN[C@H](C(=O)N(C)C)C2)[C@H](C)[C@@H]2[C@@H]([C@@H](C)O)C(=O)N12` (stereo not given in full) the half-life at 5000 µM was 11 min.

System: Plasma
Assay: as §2
Format: ADME, cell-free
Conditions: 5000 µM

Going from `C[C@@H](O)[C@H]1C(=O)N2C(C(=O)OCOC(=O)O[C@H]3CCCCc4ccccc43)=C(S[C@@H]3CN[C@H](C(=O)N(C)C)C3)[C@H](C)[C@H]12` to `C[C@@H](O)[C@H]1C(=O)N2C(C(=O)OCOC(=O)OC3CCCc4ccccc4C3)=C(S[C@@H]3CN[C@H](C(=O)N(C)C)C3)[C@H](C)[C@H]12` (mixture of isomers), the t1/2 falls from 44 min to 23 min (1.9-fold).

Going from `CC(C)OC(=O)OC(C)OC(=O)C1=C(S[C@@H]2CN[C@H](C(=O)N(C)C)C2)[C@H](C)[C@@H]2[C@@H]([C@@H](C)O)C(=O)N12` (single isomer, unassigned; diastereomer 1) to `C[C@@H](O)[C@H]1C(=O)N2C(C(=O)OCOC(=O)OC3Cc4ccccc4C3)=C(S[C@@H]3CN[C@H](C(=O)N(C)C)C3)[C@H](C)[C@H]12`, the t1/2 falls from 108 min to 4.3 min (25-fold).

Compound `C[C@@H](O)[C@H]1C(=O)N2C(C(=O)OCOC(=O)OC3CCc4ccccc4C3)=C(S[C@@H]3CN[C@H](C(=O)N(C)C)C3)[C@H](C)[C@H]12` (mixture of isomers) has a t1/2 of 8.1 min.

System: not listed separately
Assay: Half life in MES buffer at 100 uM at pH 6 by HPLC analysis
Format: physicochemical
Conditions: pH 6, 100 µM
How it was run: as §1

With `C[C@@H](O)[C@H]1C(=O)N2C(C(=O)OCOC(=O)O[C@H]3CCCCc4ccccc43)=C(S[C@@H]3CN[C@H](C(=O)N(C)C)C3)[C@H](C)[C@H]12` the t1/2 was 32 min.

System: not listed separately
Assay: Stability in HEPES buffer assessed as prodrug conversion to meropenem at pH 7.4 by HPLC analysis
Format: physicochemical
Conditions: not given
How it was run: as §1

In the case of `C[C@@H](O)[C@H]1C(=O)N2C(C(=O)OCOC(=O)O[C@H]3CCCCc4ccccc43)=C(S[C@@H]3CN[C@H](C(=O)N(C)C)C3)[C@H](C)[C@H]12`, the Drug metabolism is reported as “Active”.

System: not listed separately
Assay: Half life in simulated gastric fluid at 100 uM at pH 1.2 by HPLC analysis
Format: physicochemical
Conditions: simulated gastric fluid, pH 1.2
How it was run: as §1

`CC(C)OC(=O)OC(C)OC(=O)C1=C(S[C@@H]2CN[C@H](C(=O)N(C)C)C2)[C@H](C)[C@@H]2[C@@H]([C@@H](C)O)C(=O)N12` (stereo not given in full) gave a half-life at 100 µM of 9.8 min.

Same assay, conditions: simulated gi fluid, pH 1.2, 100 µM

First: C[C@@H](O)[C@H]1C(=O)N2C(C(=O)OCOC(=O)O[C@H]3CCCCc4ccccc43)=C(S[C@@H]3CN[C@H](C(=O)N(C)C)C3)[C@H](C)[C@H]12
Second: C[C@@H](O)[C@H]1C(=O)N2C(C(=O)OCOC(=O)OC3CCCc4ccccc4C3)=C(S[C@@H]3CN[C@H](C(=O)N(C)C)C3)[C@H](C)[C@H]12 (mixture of isomers)
The t1/2 of the first is 2.3-fold lower: 9.3 min for the first, 21 min for the second.

`CC(C)OC(=O)OC(C)OC(=O)C1=C(S[C@@H]2CN[C@H](C(=O)N(C)C)C2)[C@H](C)[C@@H]2[C@@H]([C@@H](C)O)C(=O)N12` (single isomer, unassigned; diastereomer 1) and `C[C@@H](O)[C@H]1C(=O)N2C(C(=O)OCOC(=O)OC3Cc4ccccc4C3)=C(S[C@@H]3CN[C@H](C(=O)N(C)C)C3)[C@H](C)[C@H]12` are within 1.5-fold of each other in t1/2: 8.8 min for the first, 13 min for the second.

`C[C@@H](O)[C@H]1C(=O)N2C(C(=O)OCOC(=O)OC3CCc4ccccc4C3)=C(S[C@@H]3CN[C@H](C(=O)N(C)C)C3)[C@H](C)[C@H]12` (mixture of isomers) showed a t1/2 of 14 min.
